Results pooled from the literature.
Target: Carbonic anhydrase 1 (CA1, Homo sapiens, UniProt P00915)
Observed: enzyme activity
Mode: inhibitor

N#C[Se]Cc1cc(=O)oc2cc(O)ccc12  Ki (stopped-flow): > 100000 nM
NC(=S)N/N=C1/c2ccccc2[C@@H]2[C@H]1[C@@H](c1ccccc1)[C@H](C(=O)c1ccccc1)[C@H]2c1ccccc1 (racemic)  IC50 (absorbance): 1550 nM
CCOP1(=O)CC=Cc2cc(N)ccc2O1 (stereo not drawn)  Ki (stopped-flow): > 10000 nM
Cc1ccc([C@H]2[C@H](C(=O)c3cccs3)[C@@H](c3cccs3)[C@@H]3c4ccccc4/C(=N/NC(N)=S)[C@@H]32)cc1 (racemic)  IC50 (absorbance): 1670 nM
O=C(Nc1ccc2c(c1)C=CCP(=O)(O)O2)c1ccccc1I  Ki (stopped-flow): > 10000 nM
CC(C)c1cc2c(c(O)c1O)[C@@]13CCCC(C)(C)[C@@H]1[C@@H](O)[C@@H]2OC3=O  IC50: 1.63 nM
O=C(Nc1ccc2c(c1)C=CCP(=O)(O)O2)c1ccc([N+](=O)[O-])cc1  Ki (stopped-flow): > 10000 nM
CC(C)c1cc2c(c(O)c1O)[C@@]13CCCC(C)(C)[C@@H]1C[C@@H]2OC3=O  Ki: 2.3 nM
COc1ccc(C(=O)[C@@H]2[C@@H](c3ccc(OC)cc3)[C@@H]3c4ccccc4/C(=N/NC(N)=S)[C@@H]3[C@H]2c2ccc(OC)cc2)cc1 (racemic)  IC50 (absorbance): 1070 nM
CC(C)c1cc2c(c(O)c1O)[C@@]13CCCC(C)(C)[C@@H]1[C@H](OC3=O)[C@H]2O  Ki: 0.12 nM
Cc1ccc([C@@H]2[C@@H](C(=O)c3cccs3)[C@H](c3ccco3)[C@H]3/C(=N\NC(N)=S)c4ccccc4[C@H]32)cc1 (racemic)  IC50 (absorbance): 413 nM
Cc1c(Cl)c(=O)oc2cc(OCCCC[Se]C#N)ccc12  Ki (stopped-flow): > 100000 nM
CC(C)c1cc2c(c(O)c1O)[C@@]1(C(=O)O)CCCC(C)(C)[C@@H]1CC2  IC50: 3.1 nM
O=C(Nc1cccc(C(F)(F)F)c1)Nc1ccc2c(c1)C=CCP(=O)(O)O2  Ki (stopped-flow): > 10000 nM
NC(=S)N/N=C1/c2ccccc2[C@@H]2[C@H]1[C@@H](c1ccsc1)[C@H](C(=O)c1ccsc1)[C@H]2c1ccsc1 (racemic)  IC50 (absorbance): 452 nM
